Bioassay records (PubChem)
Rows were chosen to be rich in hits. Some 2.9% of all compounds tested hit in one or more screens of this group.
ZTA DNA inh: counter-screen for EBNA-1 inhibitors: inhibitors of Epstein-Barr virus ZTA | P03206 | ZTA-DNA binding, fluorescence polarization | inhibition, % at 11 µM | hit rate 0.15% among 320,000 | AID 2234; in the data active = inhibition above about 33%
Target sequence (P03206 whole entry, looked up): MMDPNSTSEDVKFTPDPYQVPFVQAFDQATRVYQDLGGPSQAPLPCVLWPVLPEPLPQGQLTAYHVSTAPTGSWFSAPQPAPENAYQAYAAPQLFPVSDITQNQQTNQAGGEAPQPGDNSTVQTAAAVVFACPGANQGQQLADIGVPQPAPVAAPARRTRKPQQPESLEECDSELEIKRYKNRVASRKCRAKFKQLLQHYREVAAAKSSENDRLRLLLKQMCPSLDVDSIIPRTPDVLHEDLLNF
PfM18AAP inh: PfM18AAP enzyme inhibition. recombinant PfM18AAP, H-Glu-NHMec fluorogenic cleavage. inhibition, % at 7.35 µM. hit rate 1.2% among 290,000. AID 1822;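 active = inhibition above the campaign mean inhibition over all tested compounds plus 3 SD, cut at about 28% in these data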;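 note: 0% = plate median of test compound wells and 100% = 2 mM ZnCl2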
UBC13 polyUb: blocks human UBC13 polyubiquitin chain formation; TR-FRET; inhibition, % at 20 µM; hit rate 0.47% among 330,000; in the data active = inhibition above about 45%, passing the limit was not always enough; inconclusive = no clear call, values can overlap the other calls
Target sequence (P61088 whole entry, looked up): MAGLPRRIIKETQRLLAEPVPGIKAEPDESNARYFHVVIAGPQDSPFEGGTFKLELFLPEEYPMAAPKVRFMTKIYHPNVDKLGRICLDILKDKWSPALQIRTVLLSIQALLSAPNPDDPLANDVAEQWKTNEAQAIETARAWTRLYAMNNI
EBNA-1 inhibitor: blocks EBNA-1 binding to DNA. hit rate 0.34% among 300,000. EBNA-1 DNA binding, fluorescence polarization. inhibition, % at 14.8 µM; in the data active = inhibition above about 28%
PfGluPho inh: PfG6PD (Plasmodium falciparum) enzyme inhibition; PfGluPho enzyme, NADPH resazurin-diaphorase fluorescence; inhibition, % at 20 µM; hit rate 0.78% among 350,000;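 active = inhibition reaching at least a set limit at 20 µM in the primary screen, cut at about 59% in these data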;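 note: 0% = DMSO wells with substrate and 100% = DMSO wells lacking glucose-6-phosphate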
Apaf1 inhib: inhibitors of human Apaf-1 apoptosome | O14727 | reconstituted apoptosome caspase-3 activity, DEVD-Rh110 fluorescence | inhibition, % at 20 µM | hit rate 0.71% among 330,000 | AID 489030; active = inhibition of at least 40% at 20 µM;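 note: plate controls were DMSO wells for no effect and DEVD-CHO caspase inhibitor wells for full effect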
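Medium: Hepes buffer, pH 7.5 / System: biochemical Apaf-1 apoptosome reconstitution / Measured by: Rh110 fluorescence, excitation 480 nm, emission 540 nm / Times: compound with Apaf-1, dATP, procaspase-3 30 min, then 50 min reaction, room temperature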
Casp3 UBC13 ctr: counter-screen for UBC13 inhibitors: human caspase-3 inhibition; shares compounds with UBC13 polyUb; Recombinant caspase-3, Caspase-Glo 3/7 luminescence, 60 min; inhibition, % at 20 µM; hit rate 4% among 1,400;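 active = mean inhibition across replicates above about 26%, limit read from the data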;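 note: plate controls were DMSO with caspase-3 for no effect and DMSO wells lacking enzyme for full effect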
UBC13 conf: human UBC13 polyubiquitin inhibition, confirmed; shares compounds with UBC13 polyUb; UBC13 polyubiquitination, TR-FRET, biochemical; inhibition, % at 10 µM; hit rate 68% among 1,400; in the data active = inhibition above about 45%; inconclusive = no clear call, values can overlap the other calls
Numbers without * were called inactive; ? = inconclusive; nt = no result given.

SMILES	ZTA DNA inh	PfM18AAP inh	UBC13 polyUb	EBNA-1 inhibitor	PfGluPho inh	Apaf1 inhib	Casp3 UBC13 ctr	UBC13 conf
Nc1ccc2c(c1)C(=O)Cc1ccccc1S2	7	3	58*	-2	4	-10	1	32
CC[C@H](C)[C@@H](NC(=O)O[C@@H]1C(=O)c2cc(OC)ccc2O[C@H]1c1ccc(OC)c(Br)c1)C(=O)OC	4	-2	46*	4	23	20	2	?
NCCCC[C@@H]1NC(=O)c2cc([N+](=O)[O-])cc(F)c2NCCCC[C@@H](C(N)=O)NC(=O)[C@H](CCC(N)=O)NC1=O	-15	-6	74*	5	0	-3	1	56*
COc1ccc(-c2nc(CS(=O)CC(=O)NCCN3CCCCC3C)c(C)o2)cc1OC (stereo unspecified)	6	-4	-10	-5	-11	4	nt	nt
CN1CCN(Cc2nc3ccccc3c(=O)n2Cc2nc(-c3ccc([N+](=O)[O-])cc3)cs2)CC1	1	-1	79*	-1	15	20	2	57*
COc1cccc(Cn2cc(C(=O)NCCN(C)C)nn2)c1	10	1	8	-1	-3	-3	nt	nt
Cc1cc2nc(NCCCO)n(CC(=O)c3cc(C(C)(C)C)c(O)c(C(C)(C)C)c3)c2cc1C	2	nt	70*	7	27	27	1	49*
O=C(CNS(=O)(=O)c1ccccc1)OCC(=O)c1c[nH]c2ccccc12	-15	nt	0	nt	5	24	nt	nt
CC1(c2ccccc2)NC(=O)N(CC(=O)Nc2ccccc2N2CCCC2)C1=O (stereo unspecified)	5	nt	-10	-2	-15	10	nt	nt
Cc1cccc(NC(=O)Nc2cccc3ccccc23)c1	-4	-3	0	5	2	3	nt	nt
O=C(Nc1ccc(C2=NCCN2)cc1)c1ccc(C(=O)Nc2ccc(C3=NCCN3)cc2)c([N+](=O)[O-])c1	-19	2	107*	-6	38	-18	2	123*
CCN(CC)CCNc1ncnc2c1sc1nc(N3CCOCC3)c3c(c12)CCCC3	6	9	69*	6	30	-2	-2	84*
COc1ccc(-c2nc3ccc(N4CCN(C)CC4)cc3c(=O)[nH]2)cc1	12	1	-2	3	12	12	nt	nt
Cc1nc(N)sc1C(=O)NN	-9	10	49*	6	12	0	8	35
O/N=C1/CCc2cccc3cccc1c23	2	7	2	-1	33	-9	nt	nt
CCOC(=O)N1CCC(NC(=O)c2cc(C)c3c(C)nn(-c4ccccc4)c3n2)CC1	11	-15	45*	-9	3	-4	-3	23
CC(=O)Nc1ccc(S(=O)(=O)N2CCN=C2SCc2ccc(C)cc2)cc1	4	-3	-2	4	18	8	nt	nt
Nc1c(C(=O)Nc2ccccc2)c2nc3ccccc3nc2n1CCCN1CCOCC1	22	-3	64*	-4	26	34	4	54*
Cc1ccn(CCSCC(=O)O)n1	-13	-13	0	-4	-18	5	nt	nt
C[C@H](NC(=O)c1ccccc1Cl)C(=O)OCc1cn2cc(Cl)ccc2n1	-7	nt	106*	2	3	8	6	4
Cc1c(NC(=O)CCCCCN2C(=O)c3ccccc3C2=O)c(=O)n(-c2ccccc2)n1C	-7	-4	106*	-8	4	7	0	110*
CNc1ccc2nnc(C(F)(F)C(F)(F)C(F)(F)F)n2n1	4	-6	2	4	12	6	nt	nt
CCN(CC)c1ccc(/C=C2\CCC(/C=N/NC(=O)c3ccc(=O)n(C)c3)=C2N2CCOCC2)cc1	-4	13	53*	5	5	6	1	-6
O=S(=O)(c1cccc(-c2n[nH]c(=S)n2C2CCCC2)c1)N1CCOCC1	15	5	-4	12	35	-11	nt	nt
O=C(CCCCCN1C(=O)c2cccc3cccc(c23)C1=O)NCCO	-11	-3	47*	-1	6	2	-4	32
SMILES	ZTA DNA inh	PfM18AAP inh	UBC13 polyUb	EBNA-1 inhibitor	PfGluPho inh	Apaf1 inhib	Casp3 UBC13 ctr	UBC13 conf
Cc1nc2ccccc2c2oc(C(=O)N3CCC(N4CCCCC4)CC3)cc12	-13	-2	61*	14	15	25	0	44
CNC(=O)c1ccsc1NC(=O)C1CCCN1S(=O)(=O)c1cccs1 (stereo unspecified)	12	nt	46*	8	9	1	8	79*
COc1ccc2cc3cc(C(=O)Nc4ccccc4N4CCN(C)CC4)oc3nc2c1	-9	-6	68*	-5	25	18	-1	36
O=C(COC(=O)CNS(=O)(=O)c1c(Cl)cccc1Cl)Nc1cccnc1Cl	6	-3	-4	1	-2	0	nt	nt
COCCN=C1N[C@@H](c2ccc(Br)cc2)C(C(=O)OC)=C(C)N1Cc1ccccc1	-13	-10	41	6	-6	28	nt	nt
COc1cc(/C=C/c2ccc3cccc(O)c3n2)cc(OC)c1OC	22	-7	-4	21	-1	13	nt	nt
C=CCOc1cccc(/C=C/c2nc3ccccc3c(=O)[nH]2)c1	4	-1	2	-3	4	16	nt	nt
CCOc1ccc(S(=O)(=O)N2CCN(C(=O)C3CC3C)CC2)cc1 (stereo unspecified)	nt	nt	0	nt	-2	-6	nt	nt
O=C(O)c1ccc(-c2ccc(/C=C3\NC(=O)N(Cc4ccc(Cl)cc4)C3=O)o2)cc1Cl	nt	-9	-13	nt	-24	10	nt	nt
O=C(NCCN1CCN(c2ccccc2)CC1)c1ccc2c(c1)[nH]c(=S)n1c3ccccc3nc21	7	6	47*	1	5	-1	2	?
CC(NC(=O)Cc1ccc([N+](=O)[O-])cc1)c1ccc2c(c1)OCO2 (stereo unspecified)	6	4	-4	6	5	-26	nt	nt
COc1ccc(-c2cnc3c(c2)CCC3(C#N)C#N)cc1	-23	-5	nt	-4	6	nt	nt	nt
NC(=O)c1cccc2c3c([nH]c12)CCCC3	-5	2	-1	-4	-8	4	nt	nt
Cc1ccc(NC(=O)c2cc(NC(=O)c3ccco3)ccc2N2CCOCC2)cc1	-7	2	3	-10	3	10	nt	nt
Oc1cccc(NC(=S)N=Nc2c(O)[nH]c3ccc(Br)cc23)c1	-1	9	86*	2	2	7	3	?
O=C(C[n+]1cccc(CNC(=O)c2ccc(OC(F)F)cc2)c1)Nc1ccc(SC(F)F)cc1	-8	0	55*	-8	5	7	1	102*
CCO[C@H]1OC(C(=O)NCc2ccccc2)=C[C@@H](c2ccccc2)[C@@H]1CCCO	-18	-5	50*	2	-4	6	0	10
COc1cccc(/C=N\NC(=O)c2sc(N)nc2C)c1OC	-14	-4	105*	5	8	-2	15	110*
CN(C)CCCN(C(=O)c1ccc(S(=O)(=O)N(C)Cc2ccccc2)cc1)c1nc2cc3c(cc2s1)OCO3	-5	-1	90*	-3	16	25	0	108*
